Results on 4 compounds are retold here after ChEMBL document CHEMBL4138180, “neo-Clerodane Diterpenoids from Salvia polystachya Stimulate the Expression of Extracellular Matrix Components in Human Dermal Fibroblasts” (2017).

The source made the active and inactive calls. The calls are words filed in the database; no cut-off is given here.

For assay [1], the system named is NHDF. Nature of the assay: Upregulation of […] mRNA expression in HDF at 0.28 to 27.9 uM after 48 hrs by RT-PCR analysis relative to control. It is filed as functional, Homo sapiens. The gist of the method: (§1)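 Normal human dermal fibroblasts from plastic-surgery biopsies, collagenase-disaggregated, grown in L15 Leibovitz with 10% FBS and penicillin/streptomycin at 37 °C. At 70% confluence refed with medium containing 0.26−0.29, 2.56−2.93 or 25.6−29.3 μM compound for 48 h. Total RNA, oligo-dT RT-PCR, 30 cycles, agarose gel band densitometry normalized to GAPDH. Fold versus basal-medium control, mean ± SD, one-way ANOVA.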

Assay [2] deals with NHDF. Nature of the assay: Upregulation of COL1A1 mRNA expression in HDF at 0.28 uM after 48 hrs by RT-PCR analysis relative to control. It is filed as functional, Homo sapiens. The gist of the method: as §1
In assay [3] the test system is NHDF. Nature of the assay: Inhibition of elastin mRNA expression in HDF at 0.28 to 27.9 uM after 48 hrs by RT-PCR analysis. It is filed as functional, cell-based. The following applies: Homo sapiens. The method in brief:
as §1

In another assay the test system is Nakaseomyces glabratus. Nature of the assay: Antifungal activity against Candida glabrata CBS 138 at 0.5 to 8 ug after 24 hrs by agar disc diffusion method. It is filed as functional, organism-based. The gist of the method:
(§2)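 Qualitative disk diffusion on potato dextrose agar. Fungal inoculum at a final 10^5 CFU mL−1. Disks carried 8, 4, 2, 1 and 0.5 μg of compound in DMSO. Incubated aerobically at 37 °C for 24 h. Growth-inhibition zone measured by caliper. Amphotericin B and DMSO disks served as controls.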
A general note: Agar diffusion results depend on both activity and mobility in agar.

For the next assay, the system named is Candida albicans. Nature of the assay: Antifungal activity against Candida albicans ATCC 10235 at 0.5 to 8 ug after 24 hrs by agar disc diffusion method. It is filed as functional, organism-based. The gist of the method:
as §2

For another assay, the system named is Bacillus sp. Nature of the assay: Antibacterial activity against Bacillus sp. at 0.5 to 8 ug after 18 hrs by agar disc diffusion method. It is filed as functional, organism-based. The method in brief: (§3)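 Bacteria suspended in saline at 10^8 CFU mL−1; 0.1 mL spread on nutrient agar (pH 6.8). Filter-paper disks carrying 8, 4, 2, 1 and 0.5 μg of compound (in DMSO) placed on the plates. Incubated aerobically at 37 °C for 18 h. Inhibition zone measured by caliper. Ampicillin and DMSO disks served as controls.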

For the next assay, the system named is Escherichia coli. Nature of the assay: Antibacterial activity against Escherichia coli at 0.5 to 8 ug after 18 hrs by agar disc diffusion method. It is filed as functional, organism-based. The gist of the method: as §3
Assay [4] has as its system NHDF. Nature of the assay: Upregulation of elastin mRNA expression in HDF at 0.28 to 27.9 uM after 48 hrs by RT-PCR analysis relative to control. It is filed as functional, Homo sapiens. The gist of the method: as §1
In assay [5] the test system is NHDF. Nature of the assay: Upregulation of COL5A1 mRNA expression in HDF at 0.28 uM after 48 hrs by RT-PCR analysis relative to control. It is filed as functional, Homo sapiens. The method in brief: as §1
The subject of assay [6] is NHDF. Nature of the assay: Upregulation of […] mRNA expression in HDF at 0.29 uM after 48 hrs by RT-PCR analysis relative to control. In kind it is functional, Homo sapiens. The gist of the method: (§4)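 Primary dermal fibroblasts from surgical biopsies, collagenase-dissociated and grown in L15 with 10% FBS at 37 °C. Total RNA (1 μg) was reverse-transcribed with oligo dT. PCR ran 30 cycles and products were run on 1.5% agarose. Bands were quantified and normalized to GAPDH, giving fold over the basal-medium control as mean ± SD, with one-way ANOVA.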

Assay [7] has as its system NHDF. Nature of the assay: Upregulation of COL1A1 mRNA expression in HDF at 0.29 to 29.3 uM after 48 hrs by RT-PCR analysis. In kind it is functional, cell-based. The note with it: Homo sapiens. The gist of the method:
as §4

Assay [8] deals with NHDF. Nature of the assay: Upregulation of COL5A1 mRNA expression in HDF at 2.93 uM after 48 hrs by RT-PCR analysis relative to control. In kind it is functional, Homo sapiens. The method in brief: as §4
The test system of assay [9] is NHDF. Nature of the assay: Upregulation of […] mRNA expression in HDF at 2.93 uM after 48 hrs by RT-PCR analysis relative to control. In kind it is functional, Homo sapiens. The gist of the method:
as §4

Assay [10] deals with NHDF. Nature of the assay: Inhibition of elastin mRNA expression in HDF at 0.29 to 29.3 uM after 48 hrs by RT-PCR analysis. In kind it is functional, cell-based. The following applies: Homo sapiens. The gist of the method: as §4
The test system of assay [11] is NHDF. Nature of the assay: Upregulation of elastin mRNA expression in HDF at 0.29 to 29.3 uM after 48 hrs by RT-PCR analysis relative to control. It is filed as functional, Homo sapiens. The method in brief: as §4
Assay [12] has as its system NHDF. Nature of the assay: Inhibition of elastin mRNA expression in HDF at 0.29 to 29.2 uM after 48 hrs by RT-PCR analysis. In kind it is functional, cell-based. The following applies: Homo sapiens. The gist of the method:
as §1

For assay [13], the system named is NHDF. Nature of the assay: Upregulation of COL1A1 mRNA expression in HDF at 29.2 uM after 48 hrs by RT-PCR analysis relative to control. It is filed as functional, Homo sapiens. The gist of the method: as §1
Assay [14] deals with NHDF. Nature of the assay: Upregulation of elastin mRNA expression in HDF at 0.29 to 29.2 uM after 48 hrs by RT-PCR analysis. In kind it is functional, cell-based. The following applies: Homo sapiens. The method in brief:
as §1

The test system of assay [15] is NHDF. Nature of the assay: Upregulation of elastin mRNA expression in HDF at 100 uM after 48 hrs by RT-PCR analysis. It is filed as functional, cell-based. The following applies: Homo sapiens. The method in brief: (§5)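 Positive control: ascorbic acid at 100 μM in basal medium (L15 Leibovitz, 10% FBS, antibiotics) added to normal human dermal fibroblasts at 70% confluence, 48 h, 37 °C. Total RNA reverse-transcribed with oligo dT, PCR 30 cycles, bands on 1.5% agarose quantified and normalized to GAPDH mRNA. Mean ± SD versus basal-medium control, one-way ANOVA.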

Assay [16] concerns NHDF. Nature of the assay: Upregulation of COL1A1 mRNA expression in HDF at 100 uM after 48 hrs by RT-PCR analysis. In kind it is functional, cell-based. The note with it: Homo sapiens. The method in brief: as §5

Consider `C[C@@H]1[C@H]2C[C@@]34COC(=O)[C@H]3C[C@H]3O[C@H]3[C@H]4[C@@]13C[C@H](c1ccoc1)O[C@H]3O2`, for which the “fold change (FC)” value was 2.1 - 2.5 with NHDF [1], 1.6 in the assay on NHDF [2], 2.7 - 3.2 in the assay with NHDF [4] and 2.2 in the assay on NHDF [5]. The inhibition result with NHDF [3] was “inactive”. For the same compound, the result in the assay with Nakaseomyces glabratus, in the assay with Candida albicans, in the assay with Bacillus sp. and in the assay on Escherichia coli was inactive.
With `C[C@]12C[C@H](c3ccoc3)OC(=O)[C@H]1CC[C@@]13COC(=O)C1=CC=C[C@H]32`, the “fold change (FC)” value in the assay with NHDF [6] was 2.5; in the assay on NHDF [8] it was 2.5; in the assay on NHDF [9], 3.4; in the assay on NHDF [11], 2.1 - 3.4. The outcome in the assay on NHDF [7], in the assay with Nakaseomyces glabratus, in the assay with Candida albicans, with Bacillus sp. and in the assay with Escherichia coli was inactive. The inhibition entry in the assay with NHDF [10] is “inactive”.
As for `C[C@@H]1[C@H]2C[C@@]34COC(=O)[C@H]3CC=C[C@H]4[C@@]13C[C@H](c1ccoc1)O[C@H]3O2`, in the assay with NHDF [12], the inhibition result was “inactive”. Moreover, the “fold change (FC)” value with NHDF [13] was 1.6. Further, the result in the assay with NHDF [14] was Active.
With `O=C1O[C@H]([C@@H](O)CO)C(O)=C1O`, the outcome in the assay with NHDF [15] and with NHDF [16] was Active.
